Experimental findings from paper PMC4764993 (Canadian journal of physiology and pharmacology, 2015) are described below.

The target of the test is MMP-9 (Homo sapiens, UniProt P14780). In words: In-vitro MMP-9 cleavage assay of synthetic OPN-peptides. Format: biochemical. Conditions: active MMP-9, 20:1 (w/w), 37 °C, 24 h; MS/MS identification of fragments. Put shortly:
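Synthetic N-acetylated, C-amidated mouse OPN peptides, each spanning a candidate cleavage site mid-sequence, incubated with active MMP-9 at 20:1 (w/w) in 1× zymogram developing buffer, 37 °C, 24 h. Controls lacked enzyme or peptide. Reactions C18-desalted, then LC-MS/MS (5–45% acetonitrile over 20 min; MS resolution 70 000, MS2 17 500). Fragments compared against both controls.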

MMP-9, sequence (P14780 107-707 limits assumed, species assumed): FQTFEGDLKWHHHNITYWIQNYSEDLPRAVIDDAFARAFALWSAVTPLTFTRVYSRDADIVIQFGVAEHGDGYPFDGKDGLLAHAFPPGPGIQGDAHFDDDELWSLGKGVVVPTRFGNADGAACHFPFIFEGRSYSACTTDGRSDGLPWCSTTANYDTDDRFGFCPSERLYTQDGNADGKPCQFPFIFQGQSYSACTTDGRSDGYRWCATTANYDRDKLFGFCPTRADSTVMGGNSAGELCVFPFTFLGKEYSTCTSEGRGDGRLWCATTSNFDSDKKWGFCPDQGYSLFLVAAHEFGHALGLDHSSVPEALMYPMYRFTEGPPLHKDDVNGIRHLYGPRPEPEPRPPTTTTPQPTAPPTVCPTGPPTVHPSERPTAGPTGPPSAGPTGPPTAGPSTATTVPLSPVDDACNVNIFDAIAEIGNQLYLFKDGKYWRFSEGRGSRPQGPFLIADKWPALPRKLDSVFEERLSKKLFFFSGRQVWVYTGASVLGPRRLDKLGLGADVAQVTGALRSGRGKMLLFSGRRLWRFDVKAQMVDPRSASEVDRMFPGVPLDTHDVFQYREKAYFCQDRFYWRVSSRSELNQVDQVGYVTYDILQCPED

For the substance “Ac-NGRGDSLAYGLRSKSRSFQV-NH2 [GL fragment]”, the “MMP-9 cleavage site(s) found in the synthetic peptide” value is “GL (position 151–152)”.

On to “Ac-SLDVIPVAQLLSMPSDQDNN-NH2 [LL fragment]”, for which the “MMP-9 cleavage site(s) found in the synthetic peptide” value is “AQ and LL; position 193-194 and 195-196”.
